From paper PMC8963331 (Toxicological Sciences, 2022)
Marks after values point to notes of the source that are not given here.

Columns and labels:
Type in all cases: in vivo
[1] = Rat EFD study: maternal and fetal plasma toxicokinetics
[2] = system: Crl:CD Sprague Dawley (SD) rats; experiment: Rat 4-, 13-, 26-week repeat-dose general toxicity studies
Procedure, shortened: (§1)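 Crl:CD Sprague Dawley rats, 7–8 weeks old at start, dosed daily by oral gavage (10 ml/kg) at 0 (vehicle), 30, 100 or 1000 mg/kg/day for 4, 13 or 26 weeks. n = 10/sex/group, plus 4-week dose-free recovery (n = 5/sex). Rats fasted overnight. Hematology, coagulation and clinical chemistry sampled at baseline, end of dosing and end of recovery. Sexes pooled; treated groups compared with vehicle; variance homogeneity by […] Levene test.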

[3] = as above; settings: both, Sprague-Dawley (Crl:CD), rat, in vivo, oral
Procedure, shortened: as §1

[4] = Rat repeat-dose toxicity studies: plasma toxicokinetics; settings: rat, plasma, po, last day of dosing; for Cmax: Mean Cmax
[5] = maternal rat, 30 and 100 mg/kg/day
[6] = maternal rat, GD 17, 1000 mg/kg/day
[7] = rat, 4 weeks, 1000 mg/kg/day, reversible
[8] = rat, 13 weeks, 1000 mg/kg/day, reversible
[9] = rat, 26 weeks, 1000 mg/kg/day, reversible

Cc1cc(Nc2cc3ncccc3c(N[C@@H]3C[C@H]4CC[C@@H](C3)N4CCC#N)n2)n[nH]1 [izencitinib, Izencitinib]
Cave:protein-corrected IC50 ratio [1, 5]: < 1 ×
Cave:uncorrected IC50 ratio [1, 5]: < 1 ×
Mean Cave ([1]; maternal rat, GD 6, 30 mg/kg/day oral): 0.613 ng/mL
Mean Cave ([1]; maternal rat, GD 6, 100 mg/kg/day oral): 2.15 ng/mL
Mean Cave ([1]; maternal rat, GD 6, 1000 mg/kg/day oral): 16.2 ng/mL
Mean Cave ([1]; maternal rat, GD 17, 30 mg/kg/day oral): 0.663 ng/mL
Mean Cave ([1]; maternal rat, GD 17, 100 mg/kg/day oral): 2.88 ng/mL
plasma Cave:protein-corrected JAK IC50 ratio [1, 6]: < 1 ×
plasma Cave:uncorrected JAK IC50 ratio [1, 6]: 2 ×
time at supratherapeutic plasma levels [1, 6]: 12 to 15 h
Mean Cave ([1]; maternal rat, GD 17, 1000 mg/kg/day oral): 23.8 ng/mL
nonclinical:clinical AUC ratio at the NOAEL ([1]; rat EFD study, 1000 mg/kg/day, vs human 300 mg QD): 10 fold
fetal plasma concentrations, all other samples ([1]; rat fetuses, below lower limit of quantitation): < 1 ng/mL
concentration at 3 h ([1]; rat, fetal plasma, oral, 1000 mg/kg/day): 1.18 ng/mL
organ weights and microscopic findings in male reproductive tissues ([2]; rat repeat-dose studies, up to highest tested doses): no microscopic findings
effects on lipid levels ([2]; rat repeat-dose toxicity studies, any dose): no effects
spleen weight, change ([2]; rat, 100 mg/kg/day): 0.87 ×
spleen weight, change ([2]; rat, 1000 mg/kg/day): 0.78–0.86 ×
no observed adverse effect level ([2]; rat, 4 weeks): 1000^c mg/kg/day
platelet counts, change ([2]; rat, 4 weeks, 100 mg/kg/day, reversible): 1.1 ×
lymphocyte counts, change [2, 7]: 0.64 ×
platelet counts, change [2, 7]: 1.2 ×
white blood cell counts, change [2, 7]: 0.66 ×
changes in red blood cell parameters ([2]; rat, 4 weeks, any dose): No changes
no observed adverse effect level ([2]; rat, 13 weeks): 1000^c mg/kg/day
lymphocyte counts, change ([2]; rat, 13 weeks, 100 mg/kg/day, reversible): 0.78 ×
hemoglobin levels, change ([2]; rat, 13 weeks, 1000 mg/kg/day, end of dosing): 0.97 ×
hemoglobin levels, change ([2]; rat, 13 weeks, 1000 mg/kg/day, end of recovery period): 0.95 ×
lymphocyte counts, change [2, 8]: 0.64 ×
platelet counts, change [2, 8]: 1.2 ×
red blood cell counts, change [2, 8]: 0.96 ×
white blood cell counts, change [2, 8]: 0.74 ×
platelet counts, change ([2]; rat, 26 weeks, 1000 mg/kg/day): 1.1 ×
white blood cell counts, change ([2]; rat, 26 weeks, 1000 mg/kg/day): 0.68 ×
incidence of minimally decreased lymphoid cellularity, females [2, 9]: 1 of 10
incidence of minimally decreased lymphoid cellularity, males [2, 9]: 4 of 10
hemoglobin levels, change ([2]; rat, 26 weeks, all dose levels): 0.95 ×
effects on food consumption, ophthalmic evaluations, clinical chemistry, urinalysis ([2]; rat, all repeat-dose studies): no effects
changes in reticulocyte levels ([2]; rat, any dose, 3 studies): No changes
effects on neutrophils ([2]; rat, any dose, 3 studies): No izencitinib-related effects
changes in coagulation parameters ([2]; rat, any dose, all 3 studies): no changes
other changes in organ weights or microscopic effects, including GI tissues ([2]; rat, up to 1000 mg/kg/day, all studies): No other changes
tolerability ([2]; rat, up to highest tested dose 1000 mg/kg/day, 4-, 13-, 26-week studies): well-tolerated
NOAEL at 26 weeks [3]: 1000 mg/kg/day
AUC(0-t) ([4]; female, Sprague-Dawley (Crl:CD), 30 mg/kg/day, Mean AUC0–24, rat female, 30 mg/kg/day oral, 26 weeks): 16.7 ng·h/mL
Cmax ([4]; female, Sprague-Dawley (Crl:CD), 30 mg/kg/day, rat female, 30 mg/kg/day oral, 26 weeks): 6.02 ng/mL
AUC(0-t) ([4]; female, Sprague-Dawley (Crl:CD), 100 mg/kg/day, Mean AUC0–24, rat female, 100 mg/kg/day oral, 26 weeks): 127 ng·h/mL
Cmax ([4]; female, Sprague-Dawley (Crl:CD), 100 mg/kg/day, rat female, 100 mg/kg/day oral, 26 weeks): 32.5 ng/mL
AUC(0-t) ([4]; female, Sprague-Dawley (Crl:CD), 1000 mg/kg/day, Mean AUC0–24, rat female, 1000 mg/kg/day oral, 26 weeks): 453 ng·h/mL
Cmax ([4]; female, Sprague-Dawley (Crl:CD), 1000 mg/kg/day, rat female, 1000 mg/kg/day oral, 26 weeks): 96.3 ng/mL
AUC(0-t) ([4]; female, Sprague-Dawley, 30 mg/kg/day, Mean AUC0–24, rat female, 30 mg/kg/day oral, 4 weeks): 25.7 ng·h/mL
AUC(0-t) ([4]; female, Sprague-Dawley, 30 mg/kg/day, Mean AUC0–24, rat female, 30 mg/kg/day oral, 13 weeks): 54.6 ng·h/mL
AUC(0-t) ([4]; female, Sprague-Dawley, 100 mg/kg/day, Mean AUC0–24, rat female, 100 mg/kg/day oral, 4 weeks): 70.5 ng·h/mL
AUC(0-t) ([4]; female, Sprague-Dawley, 100 mg/kg/day, Mean AUC0–24, rat female, 100 mg/kg/day oral, 13 weeks): 227 ng·h/mL
AUC(0-t) ([4]; female, Sprague-Dawley, 1000 mg/kg/day, Mean AUC0–24, rat female, 1000 mg/kg/day oral, 4 weeks): 384 ng·h/mL
AUC(0-t) ([4]; male, Sprague-Dawley (Crl:CD), 30 mg/kg/day, Mean AUC0–24, rat male, 30 mg/kg/day oral, 26 weeks): 34.6 ng·h/mL
Cmax ([4]; male, Sprague-Dawley (Crl:CD), 30 mg/kg/day, rat male, 30 mg/kg/day oral, 26 weeks): 4.52 ng/mL
AUC(0-t) ([4]; male, Sprague-Dawley (Crl:CD), 100 mg/kg/day, Mean AUC0–24, rat male, 100 mg/kg/day oral, 26 weeks): 95.7 ng·h/mL
Cmax ([4]; male, Sprague-Dawley (Crl:CD), 100 mg/kg/day, rat male, 100 mg/kg/day oral, 26 weeks): 15.8 ng/mL
